What all share (assay type): cell-based
Experiment [1] deals with T1, C-X-C chemokine receptor type 4 (Homo sapiens, UniProt P61073). Put plainly: Displacement of [125I]-CXCL12 from HA-tagged human recombinant CXCR4 expressed in HEK293 cells incubated for 1 hr by gamma-radiation counting analysis. On the technique in general: In a radioligand displacement assay an active substance lowers the binding of a labelled ligand.
The target of experiment [2] is T1, C-X-C chemokine receptor type 4. Put plainly: Agonist activity at HA-tagged human CXCR4 receptor expressed in HEK293 cells co-transfected with Galphai1-91-RlucII, Gbeta1, and GFP10-G-gamma1 incubated for 7 mins by Galpha1 protein activation-based BRET assay. A digest of the protocol:
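HEK293 cells (3 × 10^6 per 100 mm dish) co-transfected via polyethylenimine with HA-hCXCR4 plus Gαi1-91-RlucII, Gβ1, GFP10-Gγ1; replated at 24 h, 100 000 cells/well. At 48 h, washed in HBSS/0.1% BSA, exposed to ligand 10−12 to 10−5 M for 7 min, then coelenterazine-400A 5 μM final; BRET2 515/400 nm ratio. EC50 (Gαi dissociation) and Emax from three experiments in triplicate.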

The target is the same in experiment [3]. The experiment is described as follows: Agonist activity at CXCR4 in human REH cells assessed as induction of chemotaxis incubated for 3 hrs by transwell migration assay. A digest of the protocol:
(§1)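 REH acute lymphoblastic B-cell leukaemia cells washed in RPMI; 100 000 cells in RPMI + 0.2% BSA seeded on top of 5 μm pore polycarbonate transwell, peptide dilutions in same medium in bottom chamber; 3 h, 37 °C, 5% CO2. Migrated cells in lower chamber counted by automated counter, expressed as % of seeded cells; peak = concentration giving maximal migration. Three experiments in triplicate.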

For experiment [4] the target is unchanged. Put plainly: Agonist activity at CXCR4 in human REH cells assessed as optimal concentration causing maximum induction of chemotaxis incubated for 3 hrs by transwell migration assay. An outline of the steps: as §1

SMILES strings stand for the structures. pEC50, pIC50: −log10 of the molar value.

T1 sequence (P61073 whole entry): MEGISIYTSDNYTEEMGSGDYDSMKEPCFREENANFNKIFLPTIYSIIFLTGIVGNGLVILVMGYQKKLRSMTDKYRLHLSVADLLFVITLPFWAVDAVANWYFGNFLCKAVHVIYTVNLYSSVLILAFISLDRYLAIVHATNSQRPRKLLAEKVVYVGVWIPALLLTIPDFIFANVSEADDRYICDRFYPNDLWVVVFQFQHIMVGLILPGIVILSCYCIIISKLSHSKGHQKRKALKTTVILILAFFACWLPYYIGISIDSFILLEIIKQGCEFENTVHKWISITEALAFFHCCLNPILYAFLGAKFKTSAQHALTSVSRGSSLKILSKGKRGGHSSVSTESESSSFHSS

By pIC50 is commonly meant the negative decadic logarithm of the IC50, by convention in mol/L. Broadly, the pEC50 is the negative decadic logarithm of the EC50, by convention in mol/L. Low values mean a high EC50, high ones a low EC50. The term Emax denotes the greatest response seen or fitted, relative to the assay's reference. For the compound `CC(C)C[C@H](NC(=O)[C@H](C)NC(=O)[C@@H](NC(=O)[C@@H]1CCCN1C(=O)[C@@H](N)CCCCN)C(C)C)C(=O)N[C@@H](CO)C(=O)N[C@@H](Cc1ccc(O)cc1)C(=O)N[C@@H](CCCNC(=N)N)C(=O)N[C@@H](CO)C(=O)N[C@@H](C)C(=O)NCCCC[C@H](NC(=O)[C@@H]1CSSC[C@H](NC(=O)[C@H](Cc2ccc3ccccc3c2)NC(=O)[C@H](CCCNC(=N)N)NC(=O)[C@@H](N)CCCNC(=N)N)C(=O)N[C@@H](Cc2ccc(O)cc2)C(=O)N[C@@H](CCCNC(=N)N)C(=O)N[C@@H](CCCCN)C(=O)N[C@H](CCCCN)C(=O)N2CCC[C@H]2C(=O)N[C@@H](Cc2ccc(O)cc2)C(=O)N[C@@H](CCCNC(=N)N)C(=O)N[C@@H](CCCNC(=N)N)C(=O)N1)C(=O)O`, the pIC50 in experiment [1] was 7.60. Moreover, in experiment [2], the pEC50 was 7.25 and the Emax was determined as 81%. For the same compound, the %max in experiment [3] stood at 50%. Further, the Activity in experiment [4] worked out at 10 nM.
The corresponding values for `CC(C)C[C@H](NC(=O)[C@H](CO)NC(=O)[C@H](C/C=C/c1ccccc1)NC(=O)[C@@H]1CCCN1C(=O)[C@@H](N)CCCCN)C(=O)N[C@@H](CO)C(=O)N[C@@H](Cc1ccc(O)cc1)C(=O)N[C@@H](CCCNC(=N)N)C(=O)N[C@@H](CO)C(=O)N[C@@H](C)C(=O)NCCCC[C@H](NC(=O)[C@@H]1CSSC[C@H](NC(=O)[C@H](Cc2ccc3ccccc3c2)NC(=O)[C@H](CCCNC(=N)N)NC(=O)[C@@H](N)CCCNC(=N)N)C(=O)N[C@@H](Cc2ccc(O)cc2)C(=O)N[C@@H](CCCNC(=N)N)C(=O)N[C@@H](CCCCN)C(=O)N[C@H](CCCCN)C(=O)N2CCC[C@H]2C(=O)N[C@@H](Cc2ccc(O)cc2)C(=O)N[C@@H](CCCNC(=N)N)C(=O)N[C@@H](CCCNC(=N)N)C(=O)N1)C(=O)O` are 7.51, 7.30, 70%, 70% and 10 nM.
Turning to `CC(C)C[C@H](NC(=O)[C@H](CO)NC(=O)[C@@H](NC(=O)[C@@H]1CCCN1C(=O)[C@@H](N)CCCCN)C(C)C)C(=O)N[C@@H](CO)C(=O)N[C@@H](Cc1ccc(F)cc1)C(=O)N[C@@H](CCCNC(=N)N)C(=O)N[C@@H](CO)C(=O)N[C@@H](C)C(=O)NCCCC[C@H](NC(=O)[C@@H]1CSSC[C@H](NC(=O)[C@H](Cc2ccc3ccccc3c2)NC(=O)[C@H](CCCNC(=N)N)NC(=O)[C@@H](N)CCCNC(=N)N)C(=O)N[C@@H](Cc2ccc(O)cc2)C(=O)N[C@@H](CCCNC(=N)N)C(=O)N[C@@H](CCCCN)C(=O)N[C@H](CCCCN)C(=O)N2CCC[C@H]2C(=O)N[C@@H](Cc2ccc(O)cc2)C(=O)N[C@@H](CCCNC(=N)N)C(=O)N[C@@H](CCCNC(=N)N)C(=O)N1)C(=O)O`, the pIC50 in experiment [1] was 7.11. Besides, in experiment [2], the pEC50 was 7.08 and the Emax turned out to be 60%. In experiment [3], the %max stood at 43%. The Activity in experiment [4] was 10 nM.
The matching figures for `CC(C)C[C@H](NC(=O)[C@H](CO)NC(=O)[C@@H](NC(=O)[C@@H]1CCCN1C(=O)[C@@H](N)CCCCN)C(C)C)C(=O)N[C@@H](CO)C(=O)N[C@@H](Cc1ccc(O)cc1)C(=O)N[C@@H](CCCNC(=N)N)C(=O)N[C@@H](C)C(=O)N[C@@H](C)C(=O)NCCCC[C@H](NC(=O)[C@@H]1CSSC[C@H](NC(=O)[C@H](Cc2ccc3ccccc3c2)NC(=O)[C@H](CCCNC(=N)N)NC(=O)[C@@H](N)CCCNC(=N)N)C(=O)N[C@@H](Cc2ccc(O)cc2)C(=O)N[C@@H](CCCNC(=N)N)C(=O)N[C@@H](CCCCN)C(=O)N[C@H](CCCCN)C(=O)N2CCC[C@H]2C(=O)N[C@@H](Cc2ccc(O)cc2)C(=O)NC(CCCNC(=N)N)C(=O)N[C@@H](CCCNC(=N)N)C(=O)N1)C(=O)O` (stereo partly drawn): 6.86, 6.95, 21%, 19% and 1000 nM.
The corresponding values for `CC(C)C[C@H](NC(=O)[C@H](CO)NC(=O)[C@@H](NC(=O)[C@@H]1CCCN1C(=O)[C@@H](N)CCCCN)C(C)C)C(=O)N[C@@H](CO)C(=O)N[C@@H](Cc1ccccc1)C(=O)N[C@@H](CCCNC(=N)N)C(=O)N[C@@H](CO)C(=O)N[C@@H](C)C(=O)NCCCC[C@H](NC(=O)[C@@H]1CSSC[C@H](NC(=O)[C@H](Cc2ccc3ccccc3c2)NC(=O)[C@H](CCCNC(=N)N)NC(=O)[C@@H](N)CCCNC(=N)N)C(=O)N[C@@H](Cc2ccc(O)cc2)C(=O)N[C@@H](CCCNC(=N)N)C(=O)N[C@@H](CCCCN)C(=O)N[C@H](CCCCN)C(=O)N2CCC[C@H]2C(=O)N[C@@H](Cc2ccc(O)cc2)C(=O)N[C@@H](CCCNC(=N)N)C(=O)N[C@@H](CCCNC(=N)N)C(=O)N1)C(=O)O` are 7.16, 7.19, 41%, 16% and 10 nM.
The matching figures for `CC(C)C[C@H](NC(=O)[C@H](CO)NC(=O)[C@@H](NC(=O)[C@@H]1CCCN1C(=O)[C@@H](N)CCCCN)C(C)C)C(=O)N[C@@H](CO)C(=O)N[C@@H](Cc1ccc(I)cc1)C(=O)N[C@@H](CCCNC(=N)N)C(=O)N[C@@H](CO)C(=O)N[C@@H](C)C(=O)NCCCC[C@H](NC(=O)[C@@H]1CSSC[C@H](NC(=O)[C@H](Cc2ccc3ccccc3c2)NC(=O)[C@H](CCCNC(=N)N)NC(=O)[C@@H](N)CCCNC(=N)N)C(=O)N[C@@H](Cc2ccc(O)cc2)C(=O)N[C@@H](CCCNC(=N)N)C(=O)N[C@@H](CCCCN)C(=O)N[C@H](CCCCN)C(=O)N2CCC[C@H]2C(=O)N[C@@H](Cc2ccc(O)cc2)C(=O)N[C@@H](CCCNC(=N)N)C(=O)N[C@@H](CCCNC(=N)N)C(=O)N1)C(=O)O`: 7.14, 7.03, 59%, 51% and 100 nM.
`CC(C)C[C@H](NC(=O)[C@H](CO)NC(=O)[C@H](C)NC(=O)[C@@H]1CCCN1C(=O)[C@@H](N)CCCCN)C(=O)N[C@@H](CO)C(=O)N[C@@H](Cc1ccc(O)cc1)C(=O)N[C@@H](CCCNC(=N)N)C(=O)N[C@@H](CO)C(=O)N[C@@H](C)C(=O)NCCCC[C@H](NC(=O)[C@@H]1CSSC[C@H](NC(=O)[C@H](Cc2ccc3ccccc3c2)NC(=O)[C@H](CCCNC(=N)N)NC(=O)[C@@H](N)CCCNC(=N)N)C(=O)N[C@@H](Cc2ccc(O)cc2)C(=O)N[C@@H](CCCNC(=N)N)C(=O)N[C@@H](CCCCN)C(=O)N[C@H](CCCCN)C(=O)N2CCC[C@H]2C(=O)N[C@@H](Cc2ccc(O)cc2)C(=O)N[C@@H](CCCNC(=N)N)C(=O)N[C@@H](CCCNC(=N)N)C(=O)N1)C(=O)O`: in experiment [1], the pIC50 was 7.25. In experiment [2], this compound showed a pEC50 of 7.04 and an Emax of 50%. The %max in experiment [3] was found to be 30%. Besides, the Activity in experiment [4] is 10 nM.
The matching figures for `CC(C)C[C@H](NC(=O)[C@H](CO)NC(=O)[C@@H](NC(=O)[C@@H]1CCCN1C(=O)[C@@H](N)CCCCN)C(C)C)C(=O)N[C@@H](C)C(=O)N[C@@H](Cc1ccc(O)cc1)C(=O)N[C@@H](CCCNC(=N)N)C(=O)N[C@@H](CO)C(=O)N[C@@H](C)C(=O)NCCCC[C@H](NC(=O)[C@@H]1CSSC[C@H](NC(=O)[C@H](Cc2ccc3ccccc3c2)NC(=O)[C@H](CCCNC(=N)N)NC(=O)[C@@H](N)CCCNC(=N)N)C(=O)N[C@@H](Cc2ccc(O)cc2)C(=O)N[C@@H](CCCNC(=N)N)C(=O)N[C@@H](CCCCN)C(=O)N[C@H](CCCCN)C(=O)N2CCC[C@H]2C(=O)N[C@@H](Cc2ccc(O)cc2)C(=O)N[C@@H](CCCNC(=N)N)C(=O)N[C@@H](CCCNC(=N)N)C(=O)N1)C(=O)O`: 6.43, 6.84, 19%, 11.4% and 10000 nM.
The corresponding values for `CC(C)C[C@H](NC(=O)[C@H](CO)NC(=O)[C@H](Cc1ccc(C(=O)c2ccccc2)cc1)NC(=O)[C@@H]1CCCN1C(=O)[C@@H](N)CCCCN)C(=O)N[C@@H](CO)C(=O)N[C@@H](Cc1ccc(O)cc1)C(=O)N[C@@H](CCCNC(=N)N)C(=O)N[C@@H](CO)C(=O)N[C@@H](C)C(=O)NCCCC[C@H](NC(=O)[C@@H]1CSSC[C@H](NC(=O)[C@H](Cc2ccc3ccccc3c2)NC(=O)[C@H](CCCNC(=N)N)NC(=O)[C@@H](N)CCCNC(=N)N)C(=O)N[C@@H](Cc2ccc(O)cc2)C(=O)N[C@@H](CCCNC(=N)N)C(=O)N[C@@H](CCCCN)C(=O)N[C@H](CCCCN)C(=O)N2CCC[C@H]2C(=O)N[C@@H](Cc2ccc(O)cc2)C(=O)N[C@@H](CCCNC(=N)N)C(=O)N[C@@H](CCCNC(=N)N)C(=O)N1)C(=O)O` are 7.23, 7.28, 75%, 72% and 10 nM.
Turning to `CC(C)C[C@H](NC(=O)[C@H](CO)NC(=O)[C@@H](NC(=O)[C@@H]1CCCN1C(=O)[C@@H](N)CCCCN)C(C)C)C(=O)N[C@@H](CO)C(=O)N[C@@H](Cc1ccc(O)cc1)C(=O)NCCOCCOCCOCCC(=O)NCCCC[C@H](NC(=O)[C@@H]1CSSC[C@H](NC(=O)[C@H](Cc2ccc3ccccc3c2)NC(=O)[C@H](CCCNC(=N)N)NC(=O)[C@@H](N)CCCNC(=N)N)C(=O)N[C@@H](Cc2ccc(O)cc2)C(=O)N[C@@H](CCCNC(=N)N)C(=O)N[C@@H](CCCCN)C(=O)N[C@H](CCCCN)C(=O)N2CCC[C@H]2C(=O)N[C@@H](Cc2ccc(O)cc2)C(=O)N[C@@H](CCCNC(=N)N)C(=O)N[C@@H](CCCNC(=N)N)C(=O)N1)C(=O)O`, the pIC50 in experiment [1] is 6.36. In experiment [2], this compound had a pEC50 of 7.21 and an Emax of 24%.

For the origin of these results see ChEMBL document CHEMBL3860039, “Structure-Activity Relationship and Signaling of New Chimeric CXCR4 Agonists” (J Med Chem, 2016).
